Source: ChEMBL document CHEMBL5678815 (Clin Cancer Res, 2017)
Activity calls are given as the source filed them. The calls are words filed in the database; no cut-off is given here.

Columns and labels:
[1] = biological target: AP2-associated protein kinase 1 (Homo sapiens) (UniProt Q2M2I8); test: Inhibition of human AAK1 assessed as remaining activity at 1 uM by ATP-competition binding assay relative to control
How it was run: (§1)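 KINOMEscan ATP-site-dependent competition binding panel of 395 human kinases, with compound tested at 1 μM. Binding is reported as remaining signal relative to control.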

[2] = biological target: RAC-beta serine/threonine-protein kinase (Homo sapiens) (UniProt P31751); test: Inhibition of human AKT2 assessed as remaining activity at 1 uM by ATP-competition binding assay relative to control; how it was run: as §1
[3] = biological target: Calcium/calmodulin-dependent protein kinase type 1 (Homo sapiens) (UniProt Q14012); test: Inhibition of human CAMK1 assessed as remaining activity at 1 uM by ATP-competition binding assay relative to control; how it was run: as §1
[4] = biological target: Calcium/calmodulin-dependent protein kinase type 1D (Homo sapiens) (UniProt Q8IU85); test: Inhibition of human CAMK1D assessed as remaining activity at 1 uM by ATP-competition binding assay relative to control; how it was run: as §1
[5] = biological target: Casein kinase II subunit alpha (Homo sapiens) (UniProt P68400); test: Inhibition of human CSNK2A1 assessed as remaining activity at 1 uM by ATP-competition binding assay relative to control; how it was run: as §1
Sequence of Casein kinase II subunit alpha (Homo sapiens) (P68400 whole entry, looked up): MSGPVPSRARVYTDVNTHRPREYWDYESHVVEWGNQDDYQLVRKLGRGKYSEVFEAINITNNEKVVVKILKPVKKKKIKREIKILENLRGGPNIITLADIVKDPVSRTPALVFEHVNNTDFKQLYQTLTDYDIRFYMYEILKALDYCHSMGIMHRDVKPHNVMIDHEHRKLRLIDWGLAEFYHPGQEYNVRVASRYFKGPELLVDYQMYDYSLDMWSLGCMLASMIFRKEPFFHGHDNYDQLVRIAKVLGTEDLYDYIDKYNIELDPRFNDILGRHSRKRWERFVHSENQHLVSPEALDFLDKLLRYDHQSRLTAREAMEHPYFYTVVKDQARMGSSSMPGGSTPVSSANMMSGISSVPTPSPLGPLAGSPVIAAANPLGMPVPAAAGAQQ

[6] = tested on: Epidermal growth factor receptor (Homo sapiens), P00533 [UNDEFINED MUTATION]; test: Inhibition of human EGFR E746-A750del mutant assessed as remaining activity at 1 uM by ATP-competition binding assay relative to control
How it was run: (§2)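 KINOMEscan ATP-site-dependent competition binding assay across a 395-kinase human panel including mutants; compound tested at 1μM; binding expressed relative to control signal.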

[7] = tested on: Epidermal growth factor receptor (Homo sapiens), P00533 [L858R,T790M]; test: Inhibition of human EGFR L858R/T790M mutant assessed as remaining activity at 1 uM by ATP-competition binding assay relative to control; how it was run: as §2
[8] = tested on: Fibroblast growth factor receptor 3 (Homo sapiens), P22607 [G697C]; test: Inhibition of human FGFR3 G697C mutant assessed as remaining activity at 1 uM by ATP-competition binding assay relative to control
How it was run: (§3)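 Single-point profiling at 1μM in an ATP-site-dependent competition binding assay across a panel of 395 human kinases, including mutant forms. The read-out is kinase binding signal in the presence of test agent, expressed as inhibition relative to the control signal. This screen assessed noncovalent binding interactions.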

[9] = biological target: Tyrosine-protein kinase HCK (Homo sapiens) (UniProt P08631); test: Inhibition of human HCK assessed as remaining activity at 1 uM by ATP-competition binding assay relative to control; how it was run: as §3
[10] = biological target: Mast/stem cell growth factor receptor Kit (Homo sapiens) (UniProt P10721); test: Inhibition of human KIT assessed as remaining activity at 1 uM by ATP-competition binding assay relative to control; how it was run: as §3
[11] = biological target: Serine/threonine-protein kinase LATS1 (Homo sapiens) (UniProt O95835); test: Inhibition of human LATS1 assessed as remaining activity at 1 uM by ATP-competition binding assay relative to control; how it was run: as §3
[12] = biological target: Tyrosine-protein kinase Lck (Homo sapiens) (UniProt P06239); test: Inhibition of human LCK assessed as remaining activity at 1 uM by ATP-competition binding assay relative to control; how it was run: as §3
Sequence of Tyrosine-protein kinase Lck (Homo sapiens) (P06239 2-509 limits assumed): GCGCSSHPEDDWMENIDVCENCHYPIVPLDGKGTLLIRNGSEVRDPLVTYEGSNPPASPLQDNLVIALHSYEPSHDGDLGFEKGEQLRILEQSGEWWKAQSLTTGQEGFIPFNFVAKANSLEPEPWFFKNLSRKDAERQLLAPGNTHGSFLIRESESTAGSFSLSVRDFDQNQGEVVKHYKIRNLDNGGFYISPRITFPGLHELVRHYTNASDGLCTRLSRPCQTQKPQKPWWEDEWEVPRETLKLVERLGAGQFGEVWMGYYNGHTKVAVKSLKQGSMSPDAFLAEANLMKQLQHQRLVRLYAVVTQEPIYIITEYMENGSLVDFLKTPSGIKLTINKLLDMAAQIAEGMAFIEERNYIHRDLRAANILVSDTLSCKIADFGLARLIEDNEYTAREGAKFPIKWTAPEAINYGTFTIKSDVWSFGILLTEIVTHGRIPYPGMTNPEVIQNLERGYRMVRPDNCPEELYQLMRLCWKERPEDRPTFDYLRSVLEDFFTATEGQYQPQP

[13] = biological target: Serine/threonine-protein kinase MARK2 (Homo sapiens) (UniProt Q7KZI7); test: Inhibition of human MARK2 assessed as remaining activity at 1 uM by ATP-competition binding assay relative to control; how it was run: as §3
Sequence of Serine/threonine-protein kinase MARK2 (Homo sapiens) (Q7KZI7 whole entry): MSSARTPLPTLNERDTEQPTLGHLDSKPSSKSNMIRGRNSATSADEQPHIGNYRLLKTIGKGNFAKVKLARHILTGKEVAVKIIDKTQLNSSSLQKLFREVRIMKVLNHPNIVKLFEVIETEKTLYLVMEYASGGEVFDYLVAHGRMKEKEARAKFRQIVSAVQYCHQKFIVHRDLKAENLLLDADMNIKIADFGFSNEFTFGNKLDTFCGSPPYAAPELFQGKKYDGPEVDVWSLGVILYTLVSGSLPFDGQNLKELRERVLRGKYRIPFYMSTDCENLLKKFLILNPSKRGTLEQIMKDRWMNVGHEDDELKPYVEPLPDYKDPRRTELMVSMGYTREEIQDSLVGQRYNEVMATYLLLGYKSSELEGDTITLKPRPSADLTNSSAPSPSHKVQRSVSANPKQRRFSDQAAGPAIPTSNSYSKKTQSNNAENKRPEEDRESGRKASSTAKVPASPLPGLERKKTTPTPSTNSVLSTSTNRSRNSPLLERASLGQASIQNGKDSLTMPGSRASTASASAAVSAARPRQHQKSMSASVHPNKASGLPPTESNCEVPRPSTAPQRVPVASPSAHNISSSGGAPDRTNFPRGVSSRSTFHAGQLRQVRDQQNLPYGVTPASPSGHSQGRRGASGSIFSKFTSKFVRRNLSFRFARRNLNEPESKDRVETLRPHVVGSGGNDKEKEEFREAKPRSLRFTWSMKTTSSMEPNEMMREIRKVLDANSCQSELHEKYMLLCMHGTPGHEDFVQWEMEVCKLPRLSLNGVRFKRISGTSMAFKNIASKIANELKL

[14] = biological target: Serine/threonine-protein kinase pim-2 (Homo sapiens) (UniProt Q9P1W9); test: Inhibition of human PIM2 assessed as remaining activity at 1 uM by ATP-competition binding assay relative to control
How it was run: (§4)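 Single-concentration (1 μM) screen in an ATP-site-dependent competition binding assay (KINOMEscan, outsourced) covering 395 human kinases, mutants included. Non-covalent binding was read as the remaining signal relative to the control signal.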

[15] = biological target: Serine/threonine-protein kinase pim-3 (Homo sapiens) (UniProt Q86V86); test: Inhibition of human PIM3 assessed as remaining activity at 1 uM by ATP-competition binding assay relative to control; how it was run: as §4
[16] = biological target: Serine/threonine-protein kinase N1 (Homo sapiens) (UniProt Q16512); test: Inhibition of human PKN1 assessed as remaining activity at 1 uM by ATP-competition binding assay relative to control; how it was run: as §4
Sequence of Serine/threonine-protein kinase N1 (Homo sapiens) (Q16512 2-942 limits assumed): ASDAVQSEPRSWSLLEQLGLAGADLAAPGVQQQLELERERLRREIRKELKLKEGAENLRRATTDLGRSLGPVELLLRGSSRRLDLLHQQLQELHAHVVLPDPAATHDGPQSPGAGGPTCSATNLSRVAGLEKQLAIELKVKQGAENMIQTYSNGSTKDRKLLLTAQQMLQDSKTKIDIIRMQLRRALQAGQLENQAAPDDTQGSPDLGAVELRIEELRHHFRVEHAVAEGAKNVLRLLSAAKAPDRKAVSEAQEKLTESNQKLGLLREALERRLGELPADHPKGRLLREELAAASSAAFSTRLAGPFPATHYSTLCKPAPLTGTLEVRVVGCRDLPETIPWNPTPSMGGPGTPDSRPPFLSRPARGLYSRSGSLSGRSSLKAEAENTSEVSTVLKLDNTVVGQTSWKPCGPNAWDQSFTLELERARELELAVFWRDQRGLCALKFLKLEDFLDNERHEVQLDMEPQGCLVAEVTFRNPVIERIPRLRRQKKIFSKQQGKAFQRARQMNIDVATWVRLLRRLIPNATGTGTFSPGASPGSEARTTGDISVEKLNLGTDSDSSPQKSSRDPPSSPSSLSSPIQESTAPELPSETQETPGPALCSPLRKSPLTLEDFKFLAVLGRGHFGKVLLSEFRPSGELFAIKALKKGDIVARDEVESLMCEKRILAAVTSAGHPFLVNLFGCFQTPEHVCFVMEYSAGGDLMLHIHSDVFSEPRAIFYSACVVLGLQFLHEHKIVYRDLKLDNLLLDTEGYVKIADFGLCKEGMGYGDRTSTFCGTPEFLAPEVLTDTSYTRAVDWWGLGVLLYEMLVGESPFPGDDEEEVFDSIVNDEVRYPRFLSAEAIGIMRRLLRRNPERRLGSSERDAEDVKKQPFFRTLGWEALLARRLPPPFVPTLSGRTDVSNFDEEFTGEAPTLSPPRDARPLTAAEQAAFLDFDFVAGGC

[17] = tested on: Proto-oncogene tyrosine-protein kinase receptor Ret (Homo sapiens), P07949 [M918T]; test: Inhibition of human RET M918T assessed as remaining activity at 1 uM by ATP-competition binding assay relative to control; how it was run: as §4
Sequence of Proto-oncogene tyrosine-protein kinase receptor Ret (Homo sapiens), P07949 [M918T] (P07949 whole entry M918T): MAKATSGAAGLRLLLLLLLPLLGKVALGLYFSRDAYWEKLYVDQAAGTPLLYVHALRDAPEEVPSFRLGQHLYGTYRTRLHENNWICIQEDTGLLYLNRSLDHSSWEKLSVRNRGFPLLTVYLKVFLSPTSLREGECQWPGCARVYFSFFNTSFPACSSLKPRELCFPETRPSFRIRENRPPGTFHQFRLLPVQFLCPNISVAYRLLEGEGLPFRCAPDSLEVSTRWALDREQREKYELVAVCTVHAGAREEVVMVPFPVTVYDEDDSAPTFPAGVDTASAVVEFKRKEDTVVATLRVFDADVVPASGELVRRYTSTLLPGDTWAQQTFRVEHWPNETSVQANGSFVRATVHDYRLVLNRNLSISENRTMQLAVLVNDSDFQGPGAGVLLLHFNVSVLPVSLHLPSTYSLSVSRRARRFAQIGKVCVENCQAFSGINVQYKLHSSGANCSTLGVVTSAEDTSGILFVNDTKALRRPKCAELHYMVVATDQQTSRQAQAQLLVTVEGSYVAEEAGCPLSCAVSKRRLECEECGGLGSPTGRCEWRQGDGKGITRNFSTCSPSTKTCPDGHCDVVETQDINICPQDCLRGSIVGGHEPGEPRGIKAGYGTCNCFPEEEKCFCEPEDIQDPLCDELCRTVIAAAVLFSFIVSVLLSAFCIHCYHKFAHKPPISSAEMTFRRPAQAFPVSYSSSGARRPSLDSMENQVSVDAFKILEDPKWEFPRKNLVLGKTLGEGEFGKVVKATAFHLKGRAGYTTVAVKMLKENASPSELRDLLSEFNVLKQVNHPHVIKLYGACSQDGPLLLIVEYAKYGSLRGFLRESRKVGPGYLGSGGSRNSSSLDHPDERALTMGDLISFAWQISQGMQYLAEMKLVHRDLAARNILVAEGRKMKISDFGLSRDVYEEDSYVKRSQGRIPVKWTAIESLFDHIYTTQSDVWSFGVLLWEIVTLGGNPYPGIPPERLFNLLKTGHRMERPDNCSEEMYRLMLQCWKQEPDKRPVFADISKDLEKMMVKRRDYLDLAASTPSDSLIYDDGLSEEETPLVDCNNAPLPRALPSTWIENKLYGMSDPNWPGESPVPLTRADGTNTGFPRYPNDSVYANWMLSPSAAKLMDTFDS

[18] = biological target: Tyrosine-protein kinase Srms (Homo sapiens) (UniProt Q9H3Y6); test: Inhibition of human SRMS assessed as remaining activity at 1 uM by ATP-competition binding assay relative to control; how it was run: as §4
[19] = biological target: cGMP-dependent protein kinase 2 (Homo sapiens) (UniProt Q13237); test: Inhibition of human PRKG2 assessed as remaining activity at 1 uM by ATP-competition binding assay relative to control; how it was run: as §4
[20] = biological target: Tyrosine-protein kinase receptor Tie-1 (Homo sapiens) (UniProt P35590); test: Inhibition of human TIE1 assessed as remaining activity at 1 uM by ATP-competition binding assay relative to control; how it was run: as §4
Sequence of Tyrosine-protein kinase receptor Tie-1 (Homo sapiens) (P35590 whole entry): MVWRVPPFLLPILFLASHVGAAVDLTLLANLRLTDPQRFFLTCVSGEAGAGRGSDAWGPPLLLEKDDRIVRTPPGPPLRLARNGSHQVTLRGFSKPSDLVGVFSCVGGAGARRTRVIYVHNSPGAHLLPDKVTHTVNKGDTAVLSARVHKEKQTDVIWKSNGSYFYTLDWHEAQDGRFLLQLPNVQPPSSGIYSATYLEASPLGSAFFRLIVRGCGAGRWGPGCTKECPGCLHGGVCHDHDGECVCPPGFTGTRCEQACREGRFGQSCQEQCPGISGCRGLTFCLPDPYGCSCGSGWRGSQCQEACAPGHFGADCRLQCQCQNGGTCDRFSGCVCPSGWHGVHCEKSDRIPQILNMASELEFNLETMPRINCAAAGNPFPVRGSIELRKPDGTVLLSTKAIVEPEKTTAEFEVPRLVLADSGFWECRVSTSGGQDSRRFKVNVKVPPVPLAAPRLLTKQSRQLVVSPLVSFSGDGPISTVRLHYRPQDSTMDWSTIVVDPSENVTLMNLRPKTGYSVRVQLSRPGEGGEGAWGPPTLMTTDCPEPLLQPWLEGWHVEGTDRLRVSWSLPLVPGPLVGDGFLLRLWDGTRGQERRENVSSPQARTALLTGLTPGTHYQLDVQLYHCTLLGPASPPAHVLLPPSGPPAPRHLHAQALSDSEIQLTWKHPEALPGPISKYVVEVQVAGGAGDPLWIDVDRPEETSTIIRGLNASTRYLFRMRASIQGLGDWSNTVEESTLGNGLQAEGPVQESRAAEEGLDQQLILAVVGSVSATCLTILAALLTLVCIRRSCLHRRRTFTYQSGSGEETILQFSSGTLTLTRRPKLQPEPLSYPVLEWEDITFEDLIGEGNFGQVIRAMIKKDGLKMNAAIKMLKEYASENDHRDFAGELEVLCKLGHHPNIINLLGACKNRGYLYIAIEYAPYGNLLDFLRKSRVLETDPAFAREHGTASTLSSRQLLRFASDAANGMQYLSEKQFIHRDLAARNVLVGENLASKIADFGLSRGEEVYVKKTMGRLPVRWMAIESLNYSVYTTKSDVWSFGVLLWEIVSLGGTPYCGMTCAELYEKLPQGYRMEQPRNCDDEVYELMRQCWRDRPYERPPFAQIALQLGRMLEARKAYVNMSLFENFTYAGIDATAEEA

[21] = biological target: Activated CDC42 kinase 1 (Homo sapiens) (UniProt Q07912); test: Inhibition of human TNK2 assessed as remaining activity at 1 uM by ATP-competition binding assay relative to control; how it was run: as §4
[22] = tested on: Splenocyte; test: In vivo inhibition of BCR signaling in female […] mouse assessed as CD69 expression at 1.3 mg/kg, po administered and measured after stimulation with anti-IgM for 18 h by flow cytometry analysis; format: functional, organism-based
How it was run: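 Female C57BL/6 mice (5 per group per dose) were gavaged orally at 0.1–30 mg/kg. At 3 h, splenocytes were stimulated with anti-mouse IgM 10 μg/mL for 18 h at 37°C, 5% CO2. After Fc block, cells were stained for CD19 and CD69 with 7-AAD viability dye; >5,000 gated CD19+ cells acquired by flow cytometry.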

[23] = Antitumor activity against human CLL mononuclear cells xenografted NSG mouse assessed as reduction in the phosphorylation of PLCgamma2 at 0.3 mg/ml preadministered with compound via drinking water and measured after 3 weeks by flow cytometry analysis relative to control; format: functional, CLL mononuclear cell; set-up: scale not given: the % may be the effect or the level left
How it was run: (§5)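 Primary CLL patient mononuclear cells (1 × 10^8 per mouse) engrafted into NSG mice on day 0 after busulfan priming on day −1. Vehicle or drug was given in drinking water from day −1. Mice were killed 3 weeks after engraftment; spleens homogenized, filtered and RBC-lysed; whole blood collected. Six patients, 2–5 mice per patient; paired t-test per patient.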

[24] = Antitumor activity against human CLL mononuclear cells xenografted NSG mouse assessed as inhibition in the phosphorylation of ERK at 0.3 mg/ml preadministered with compound via drinking water and measured after 3 weeks by flow cytometry analysis relative to control; format: functional; conditions: CLL mononuclear cell, 504 h; how it was run: as §5
[25] = Antileukemic activity against human CLL mononuclear cells xenografted NSG mouse assessed as reduction in spleen cells at 0.3 to 0.16 mg/ml preadministered with compound via drinking water and measured after 3 weeks by flow cytometry analysis relative to control; format: functional, CLL mononuclear cell; set-up: scale not given: the % may be the effect or the level left; conditions: dose 0.3-0.16 mg/ml, at 0.16 to 0.3 mg/mL; how it was run: as §5

## CC#CC(=O)N1CCC[C@H]1c1nc(-c2ccc(C(=O)Nc3ccccn3)cc2)c2c(N)nccn12 [ACALABRUTINIB]
[1]
  Activity: 86%
[2]
  Activity: 100%
[3]
  Activity: 87%
[4]
  Activity: 98%
[5]
  Activity: 54%
[6]
  Activity: 85%
[7]
  Activity: 94%
[8]
  Activity: 77%
[9]
  Activity: 62%
[10]
  Activity: 84%
[11]
  Activity: 93%
[12]
  Activity: 90%
[13]
  Activity: 59%
[14]
  Activity: 79%
[15]
  Activity: 84%
[16]
  Activity: 94%
[17]
  Activity: 71%
[18]
  Activity: 67%
[19]
  Activity: 95%
[20]
  Activity: 89%
[21]
  Activity: 93%
[22]
  Activity: Active
[23]
  Activity: 68%
[24]
  inhibition in vivo at 300 µg/mL: 79%
[25]
  Activity: 33%
